How the values were obtained:
[1] = Dissociation constant, pKa of the compound; assay type: physicochemical
[2] = tested on: P-gp; test: Efflux ratio in P-gp expressing MDCK cells; assay type: ADME, cell-based, Canis lupus familiaris; settings: dog, MDCK-MDR1
[3] = tested on: P-gp; test: Permeability in P-gp expressing MDCK cells; assay type: ADME, cell-based, Canis lupus familiaris; settings: dog, MDCK-MDR1; read-out: permeability
[4] = Drug metabolism in mouse microsomes; assay type: ADME, Microsome
[5] = tested on: Plasma; test: Plasma concentration in PDAPP (V717F) transgenic mouse at 100 mg/kg, sc; assay type: ADME, organism-based; settings: in vivo
Procedure, shortened: (§1)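 Brain and plasma samples from PDAPP mice dosed subcutaneously were homogenized (brain) and mixed with methanol/acetonitrile (1:1, v/v) containing internal standard to precipitate protein. After centrifugation, supernatant was diluted 4-fold with water/methanol (1:1, v/v). Drug was quantified against calibration standards by LC–MS/MS on a C18 column.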

[6] = tested on: Brain; test: Drug level in brain of PDAPP (V717F) transgenic mouse at 100 mg/kg, sc; assay type: ADME, organism-based; settings: in vivo, read-out: Drug uptake; procedure, shortened: as §1

Row | Compound | pKa [1] | efflux ratio [2] | Papp [3] [×10⁻⁶ cm/s] | Drug metabolism [4] | concentration [5] [µM] | concentration [6] [µM]
1 | Cl.NC1=NC2CCC(NC(=O)c3cccc(Cl)c3)CC2CS1 (stereo not given) | 9.7 | 10 | 2.9 |  |  | 
2 | Cl.NC1=N[C@]23CC[C@H](NC(=O)c4cccc(Cl)c4)C[C@@H]2[C@@H](COC3)S1 | 9 | 8.5 | 2.2 |  |  | 
3 | NC1=NC2CCC(OC(=O)c3cccc(Cl)c3)CC2CS1.O=C(O)C(F)(F)F (stereo not given) |  | 2.7 | 7.2 |  |  | 
4 | NC1=NC2CCC(NC(=O)c3cccc(Cl)c3)CC2CS1 (stereo not given) |  |  |  | metabolite_notdetected | 9.3 | 0.75
5 | NC1=N[C@]23CC[C@H](NC(=O)c4cccc(Cl)c4)C[C@@H]2[C@@H](COC3)S1 |  |  |  | metabolite_notdetected | 6.7 | 0.61
6 | NC1=NC23CCC(NC(=O)c4cccc(Cl)c4)CC2(COC3)CS1 (racemic) | 8.2 |  |  |  |  | 

Source: ChEMBL document CHEMBL3585284, “Preparation and biological evaluation of conformationally constrained BACE1 inhibitors” (Bioorg Med Chem, 2015)
